# This is one part of a sample in which hits are shown more often than they occur.
# PTEN del growth: growth suppression of PTEN-null HCT116, primary screen, cell-based, CellTiter-Glo; AID 827, 2007; viability, % at 10 µM; actives 1.2% (n = 140,000); HCT116 PTEN-null viability, 60 h; hits give low values;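 active = viability at or below a set limit, 4 SD under the median of all tested compounds, cut at about 3.7% in these data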;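 note: PTEN knockout HCT116 line with beta catenin targeted HCT116 as companion control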
# Fibroblast inh: antiproliferative effect on LL 47 fibroblasts – human, LL 47 cells, CellTiter-Glo luminescence, primary screen; actives 1.1% (n = 85,000); LL 47 human lung fibroblast viability, ATP luminescence; hits give low values; viability, % at 10 µM; AID 719, 2007;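 active = viability at or below 50% in the single dose screen; inactive = viability above 50%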;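 note: compound exposure lasted 72 h before the ATP readout; 100% = median luminescence of untreated cell-only wells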
#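 Material: human LL 47 lung fibroblast cells; quantity: 1,150 cells/well; medium: IMEM plus 15% FBS; doses: 0.1% DMSO in all compound wells; timing: overnight attachment after seeding, then 72 h compound exposure at 37 °C; detection: CellTiter-Glo luminescence; measure: % viability of median cell-only signal; controls: cell-only wells, no compound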
# H69AR growth 86K: proliferation blockers of H69AR lung cancer cells, primary screen, cell-based, human, 86K library | H69AR lung tumor viability, ATP luminescence, 72 h; hits give low values | viability, % at 10 µM | actives 6% (n = 85,000) | AID 598, 2007;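 active = viability at or below 40%; inactive = viability above 40%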;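 note: multidrug resistant small cell line overexpressing MRP-1 efflux transporter; 100% = mean luminescence of untreated control wells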
# HCT116 bCat-KO: primary screen for growth suppressors in beta-catenin knockout HCT116 cells (colon tumor, human) | HCT116 beta-catenin knockout viability, CellTiter-Glo, 60 h; hits give low values | viability, % at 10 µM | actives 1.5% (n = 140,000);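 active = viability at or under a set limit, the compound median less 4 SD, cut at about 6% in these data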;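 note: 0% = Hyamine 1622 control at 20 µM and 100% = untreated cell control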
# HUVEC inhibit: inhibitors of HUVEC proliferation, primary screen, cell-based, 384-well. CellTiter-Glo luminescence, 72 h; hits give low values. AID 648, 2007. actives 1.1% (n = 86,000). viability, % at 10 µM (by protocol);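 active = viability at or below 30%; inactive = viability above 30%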;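 note: 100% = median luminescence of DMSO-only cell control wells on each plate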
# Active calls of the source: *; · = no result shown.
SMILES,PTEN del growth,Fibroblast inh,H69AR growth 86K,HCT116 bCat-KO,HUVEC inhibit
CC1=CC(C)(C)[N+](C)=CN1c1ccccc1,88,·,·,90,·
c1ccc(-c2nc(NCCCn3ccnc3)c3oc4ccccc4c3n2)cc1,26,88,18*,25,54
CCCCCCn1c(SCC(=O)c2c(N)n(C)c(=O)n(C)c2=O)nc2ccccc21,47,40*,24*,51,50
CCOC(=O)c1cc(-c2ccccc2)sc1NC(=O)CC(C)C,73,·,·,77,·
CN(c1ccccc1)S(=O)(=O)c1cccc(NC(=O)CC(C)(C)C)c1,54,·,·,64,·
Cc1ccc(S(=O)(=O)Nc2ccc3c(c2)c2c(n3S(=O)(=O)c3ccc(C)cc3)CCCC2=O)cc1,72,·,·,83,·
CCOc1ccccc1C(=O)Nc1cnn(Cc2ccc(F)cc2)c1,110,·,·,106,·
Cc1ccc(-c2noc(CCC(=O)NC3CCN(Cc4ccccc4)CC3)n2)cc1,45,99,85,39,95
COCCN1C(=O)N[C@@H](c2ccc(Br)cc2)C(C(C)=O)=C1C,98,·,·,100,·
Cc1ccc(/C=C/C(=O)c2nc3ccccc3[nH]2)cc1,2.7*,·,·,2.5*,·
CCOC(=O)c1c(C)c(C(=O)Nc2ccc3c(c2)OCCO3)c(C)n1CC,31,91,20*,30,75
Cc1ccc(C)c(OCC(O)CN2CCN(CCN3C(=O)c4cccc5cccc(c45)C3=O)CC2)c1 (stereo not drawn),1.2*,·,·,1.1*,·
CN(C)CC(C)(C)CNS(=O)(=O)c1cccc(Cl)c1Cl,106,93,92,90,97
CCc1ccc2c(c1)/C(=N/N(C)C(=S)NC)C(=O)N2,78,·,·,51,·
O=C(Cn1cc(Cl)ccc1=O)c1ccc(Cl)cc1,99,·,·,98,·
C=CCC(CC=C)(NC(=O)c1cccc(C)c1)c1ccccc1,88,·,·,89,·
N#CC(C#N)=C(Nc1ccc(F)cc1)SCc1cccc(F)c1,13,·,·,15,·
COc1cc(/C=N/NC(=O)CN(Cc2ccco2)S(=O)(=O)c2ccccc2)ccc1O,85,·,·,89,·
O=[N+]([O-])c1ccc(Cl)c(S(=O)(=O)N2CCCCCC2)c1,70,·,·,60,·
COc1ccccc1-n1c(=O)oc2ccc(Cl)cc2c1=O,1.9*,50,1.5*,1.2*,20*
Cc1cc(C(=O)NCCCN2CCN(c3cc(Cl)ccc3C)CC2)n(-c2ccccc2)n1,38,80,31*,34,69
COC(=O)c1ccc(N2CCCCC2)c(NS(=O)(=O)c2ccc(C)cc2)c1,53,101,77,35,90
COc1ccc(CNC(=O)c2c(N)n(CCCN3CCOCC3)c3nc4ccccc4nc23)cc1,1.7*,92,1.2*,1.4*,7.0*
CNS(=O)(=O)c1cc(NC(C)=O)c(C)cc1C,107,·,·,92,·
Cc1cccc(Cn2ncc(Cl)c(Cl)c2=O)c1,2.2*,·,·,2.2*,·
SMILES,PTEN del growth,Fibroblast inh,H69AR growth 86K,HCT116 bCat-KO,HUVEC inhibit
C=C(C(=O)c1ccccc1)C(CC(=O)c1ccccc1)c1ccccc1 (stereo not drawn),3.1*,·,·,4.8*,·
Fc1ccc(Sc2nc(-c3ccccc3)nnc2C(F)(F)F)cc1,2.1*,·,·,4.1*,·
Nc1[nH]n2c(=O)cc(-c3ccccc3)nc2c1N=Nc1ccccc1,8,·,·,3.7*,·
COc1ccc(-c2nnn(CC(=O)N(Cc3ccc(F)cc3)C(C(=O)NC3CCCC3)c3ccc(F)cc3)n2)cc1 (stereo not drawn),·,12*,27*,·,64
Cc1ccc(N(CC(O)Cn2c3ccccc3c3ccccc32)S(C)(=O)=O)cc1 (stereo not drawn),81,92,32*,65,54
CCCCCNCc1cccc(Br)c1,86,·,·,88,·
CCOC(=O)c1cc2sccc2n1CC(=O)Nc1ccc2c(c1)OCCO2,81,92,38*,93,94
CCCCCCCCCC(=O)N/N=C(\C)c1cccnc1,94,91,90,91,106
Cc1ccc(S(=O)(=O)C(C#N)c2nc3ccccc3nc2N2CC(C)OC(C)C2)cc1C (stereo not drawn),78,98,34*,76,68
